This note sets out measurements from ChEMBL document CHEMBL5150070, “Tricyclic SpiroLactams Kill Mycobacteria In Vitro and In Vivo by Inhibiting Type II NADH Dehydrogenases” (J Med Chem, 2022).

≈ marks a conversion by molar mass, not a printed value. Bounds are passed on as bounds.

For orientation: logD means lipophilicity at a set pH, counting ionised and neutral species. Higher therefore signals a more lipophilic compound. The term IC50 denotes the point on the concentration scale where inhibition reaches its midpoint. As usually defined, the MIC is the lowest concentration that inhibits growth of the organism. As usually defined, the solubility is the dissolved amount per volume that the medium holds. A lower solubility goes with little dissolved substance.

Series [1] in a line: Octanol/PBS partition coefficient, logD of compound at pH 7.4 measured after 2 hrs by shake flask method. Format: physicochemical. The conditions noted are these: octanol/water, pH 7.4, 2 h. A digest of the protocol:
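A 10 mM DMSO stock was diluted 50-fold into 1:1 octanol:PBS pH 7.4 and shaken gently for 2 h at room temperature. Each phase was diluted 50-fold in MeOH and quantified by LC-MS/MS. LogD = log of the octanol/PBS concentration ratio from mass signals. Run in triplicate.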

The subject of series [2] is Mycobacterium tuberculosis. Nature of the series: Antimycobacterial activity against Mycobacterium tuberculosis H37Rv infected in human A-THP1 macrophages assessed as viability of infected macrophages incubated for 96 hrs by fluorescence microplate assay. Format: functional, organism-based. A digest of the protocol:
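THP-1 cells differentiated with 50 ng/mL PMA for 72 h, infected with log-phase H37Rv (MOI 10, 2 h), and extracellular bacteria killed with 50 µg/mL amikacin for 1 h. Cells detached and seeded at 5×10⁵/mL in RPMI-10% FBS with PMA onto pre-dispensed compound, 96 h at 37°C, 5% CO₂. Macrophage viability by 0.05% resazurin fluorescence.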

Series [3] concerns Mycobacteroides abscessus. Nature of the series: Antibiotic activity against Mycobacterium abscessus CIP104536, Smooth variant assessed as reduction in bacterial cell growth by measuring resazurin reduction incubated for 6 days by fluorescence microplate based assay. Format: functional. To be noted: 144 h, time 6 day.
The subject of a further series is Acinetobacter baumannii. Nature of the series: Antibiotic activity against Acinetobacter baumannii LMG-17978 assessed as reduction in bacterial cell growth by measuring resazurin reduction incubated for 6 days by fluorescence microplate based assay. The class given is functional. To be noted: LMG-17978, 144 h, time 6 day. Background: Resazurin is reduced to fluorescent resorufin, in cell work by metabolically active cells.

Series [4] deals with T1, Type II NADH:quinone oxidoreductase NdhA (Mycobacterium tuberculosis, UniProt P95200).
T1 sequence (P95200 whole entry): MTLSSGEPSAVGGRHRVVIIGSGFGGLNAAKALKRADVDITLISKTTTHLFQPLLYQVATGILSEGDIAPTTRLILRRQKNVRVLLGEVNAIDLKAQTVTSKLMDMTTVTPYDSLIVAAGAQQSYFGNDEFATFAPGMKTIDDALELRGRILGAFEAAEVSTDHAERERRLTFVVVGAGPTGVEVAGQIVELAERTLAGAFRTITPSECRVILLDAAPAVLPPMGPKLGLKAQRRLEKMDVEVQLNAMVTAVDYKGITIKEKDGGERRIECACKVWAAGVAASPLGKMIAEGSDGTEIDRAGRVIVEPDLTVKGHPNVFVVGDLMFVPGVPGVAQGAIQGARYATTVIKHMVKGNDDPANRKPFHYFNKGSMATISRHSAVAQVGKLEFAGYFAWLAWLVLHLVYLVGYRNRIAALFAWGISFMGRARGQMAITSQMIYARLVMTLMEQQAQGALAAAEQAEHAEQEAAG
Nature of the series: Inhibition of Mycobacterium smegmatis MC2 155 recombinant ndhA assessed as rate of NADH oxidation in the presence of an electron acceptor menadione. Set-up: species or system Mycolicibacterium smegmatis.

Series [5] is described as follows: Aqueous solubility of compound in pH 7.4 […]. Format: physicochemical. The conditions noted are these: buffer. A digest of the protocol: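 A 10 mM DMSO stock was diluted 50-fold into PBS pH 7.4 or methanol and shaken gently for 24 h at room temperature. Samples were centrifuged, filtered (0.45 µm), diluted 50-fold in MeOH and analysed by LC-MS/MS. Solubility = (AUC PBS/AUC MeOH)×200. Run in triplicate.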

Another series deals with Klebsiella pneumoniae. Nature of the series: Antibiotic activity against Klebsiella pneumoniae LMG 2095 assessed as reduction in bacterial cell growth by measuring resazurin reduction incubated for 6 days by fluorescence microplate based assay. The class given is functional. The conditions noted are these: LMG 2095, 144 h, time 6 day.
The subject of a further series is Bacillus subtilis. The experiment in a line: Antibiotic activity against Bacillus subtilis ATCC6633 assessed as reduction in bacterial cell growth by measuring resazurin reduction incubated for 6 days by fluorescence microplate based assay. The class given is functional. The conditions noted are these: ATCC6633, 144 h, time 6 day.
For another series, the system named is Mycobacterium avium. The experiment in a line: Antibiotic activity against Mycobacterium avium TMC 724, ATCC-25291 assessed as reduction in bacterial cell growth by measuring resazurin reduction incubated for 6 days by fluorescence microplate based assay. The class given is functional. To be noted: TMC 724, ATCC-25291, 144 h, time 6 day.
For series [6], the system named is Mycobacterium tuberculosis. The experiment in a line: Antibiotic activity against Mycobacterium tuberculosis H37Rv assessed as reduction in bacterial cell growth by measuring resazurin reduction incubated for 6 days by fluorescence microplate based assay. The class given is functional. To be noted: 144 h, time 6 day.
The test system of another series is Escherichia coli. Nature of the series: Antibiotic activity against Escherichia coli deltatolC BW25113 deltatolC assessed as reduction in bacterial cell growth by measuring resazurin reduction incubated for 6 days by fluorescence microplate based assay. The class given is functional. The conditions noted are these: 144 h, time 6 day. A digest of the protocol: (§1)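 E. coli BW25113, E. coli ΔtolC and S. aureus SH1000 were cultured and tested in cation-adjusted Mueller Hinton II broth. Viability was read by adding resazurin and measuring resorufin fluorescence at Ex 530 nm / Em 590 nm.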

A further series has as its system Pseudomonas aeruginosa. The experiment in a line: Antibiotic activity against Pseudomonas aeruginosa POA1 assessed as reduction in bacterial cell growth by measuring resazurin reduction incubated for 6 days by fluorescence microplate based assay. Format: functional. The conditions noted are these: POA1, 144 h, time 6 day.
Series [7] has as its system Mycolicibacterium smegmatis. The experiment in a line: Antibiotic activity against Mycobacterium smegmatis mc2155 assessed as reduction in bacterial cell growth by measuring resazurin reduction incubated for 6 days by fluorescence microplate based assay. Format: functional. To be noted: mc2155, 144 h, time 6 day.
The subject of another series is Staphylococcus aureus. Nature of the series: Antibiotic activity against Staphylococcus aureus SH1000 assessed as reduction in bacterial cell growth by measuring resazurin reduction incubated for 6 days by fluorescence microplate based assay. The class given is functional. The conditions noted are these: SH1000, 144 h, time 6 day. A digest of the protocol:
as §1

Series [8] deals with Mycobacteroides abscessus. The experiment in a line: Antibiotic activity against Mycobacterium abscessus CIP104536, Rough variant assessed as reduction in bacterial cell growth by measuring resazurin reduction incubated for 6 days by fluorescence microplate based assay. Format: functional. To be noted: 144 h, time 6 day.
For another series, the system named is Mycobacterium marinum. Nature of the series: Antibiotic activity against Mycobacterium marinum M strain assessed as reduction in bacterial cell growth by measuring resazurin reduction incubated for 6 days by fluorescence microplate based assay. Format: functional. To be noted: 144 h, time 6 day.
The subject of series [9] is Mycobacterium tuberculosis. Nature of the series: Bactericidal activity against Non-replicating Mycobacterium tuberculosis ss18b-lux model assessed as decrease in luminescence at 10 to 10000 nM. The class given is functional, organism-based. The conditions noted are these: dose 10-10000 nM, TDE = time-dependent effect. A digest of the protocol: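 Non-replicating streptomycin-starved 18b-lux (14-day starvation) diluted to OD600 0.15 in white 96-well plates with compound and incubated at 37°C. Luminescence read on days 1, 2, 5 and 7 and expressed relative to no-antibiotic controls (n ≥ 3).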

The test system of series [10] is Mycobacterium tuberculosis. The experiment in a line: Bactericidal activity against Non-replicating Mycobacterium tuberculosis ss18b-lux assessed as decrease in colony forming unit measured at 1 uM after 1 weeks. The class given is functional. A digest of the protocol:
(§2)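 Streptomycin-dependent 18b-lux starved of streptomycin for 14 days (OD600 reset to 0.2 on days 7 and 13) to become non-replicating. Diluted to OD600 0.15 on dispensed compound and held at 37°C. On day 7, active wells plated on 7H11-OADC with 50 µg/mL streptomycin and incubated up to 8 weeks for cfu.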

Series [11] concerns Mycobacterium tuberculosis. The experiment in a line: Bactericidal activity against Non-replicating Mycobacterium tuberculosis ss18b-lux assessed as decrease in colony forming unit measured at 0.6 uM after 1 weeks. Format: functional. An outline of the steps: as §2

Molecule `CC(C)[C@H]1CO[C@]23CCN(Cc4ccccc4)C[C@H]2CCC(=O)N13` returned a log distribution coefficient (logD) in series [1] of 2.7. Also, the IC50 was found to be 8200 nM in series [2] and 980 nM in series [4]. The minimum inhibitory concentration (MIC) in series [3] is ≥ 100 µM; in the series on Acinetobacter baumannii, > 100 µM; with Klebsiella pneumoniae, > 100 µM; in the series with Bacillus subtilis, > 100 µM; in the series with Mycobacterium avium it was 13.1 µM (≈ 4.3 µg/mL); in series [6], 3.2 µM (≈ 1.05 µg/mL). Further, the MIC in the series with Escherichia coli is > 100 µM; in the series with Pseudomonas aeruginosa, > 100 µM; in series [7], 29.2 µM (≈ 9.59 µg/mL); with Staphylococcus aureus it was > 100 µM; in series [8], ≥ 100 µM; with Mycobacterium marinum, 6.3 µM (≈ 2.07 µg/mL). The solubility in series [5] came out at 178 µM (≈ 58.5 µg/mL).

As to `COc1nc2ccc(Br)cc2cc1[C@@H](c1ccccc1)[C@@](O)(CCN(C)C)c1cccc2ccccc12` [BEDAQUILINE], in series [2], the IC50 is 34 nM. For the same molecule, the Activity entry was “Tde” in [9] and 1 log10CFU in [10].

Turning to `CO[C@H]1/C=C/O[C@@]2(C)Oc3c(C)c(O)c4c(O)c(c(/C=N/N5CCN(C)CC5)c(O)c4c3C2=O)NC(=O)/C(C)=C\C=C\[C@H](C)[C@H](O)[C@@H](C)[C@@H](O)[C@@H](C)[C@H](OC(C)=O)[C@@H]1C` [RIFAMPIN], in series [2], the half-maximal inhibitory concentration (IC50) was 91 nM. Moreover, the Activity result in series [9] is “Tde”; in [11] it was 1 log10CFU.
